Results gathered from unrelated publications.
KMT5A: N-lysine methyltransferase KMT5A (KMT5A, Homo sapiens, UniProt Q9NQR1)
PRKACA: cAMP-dependent protein kinase catalytic subunit alpha (PRKACA, Bos taurus, UniProt P00517)
CCKAR: Cholecystokinin receptor type A (CCKAR, Homo sapiens, UniProt P32238)
PRKCB: Protein kinase C beta type (PRKCB, Homo sapiens, UniProt P05771)

| Structure (SMILES) | target | assay | system | conditions | inhibition |
| --- | --- | --- | --- | --- | --- |
| CN(C)c1ccc2nc3ccc(=[N+](C)C)cc-3sc2c1 | KMT5A | cell-free assay |  | 10 µM | 43% |
| COc1cc(-c2cc(-c3ccc(N4CCNCC4)cc3)cnc2N)cc(OC)c1OC | Tyrosine-protein kinase ABL1 (ABL1, Homo sapiens, UniProt P00519, H396P) | enzyme activity, inhibitor |  | 1 µM | 96% |
| CCN(CC)CCNC(=O)c1c(C)[nH]c(/C=C2\C(=O)Nc3ccc(F)cc32)c1C | PRKACA | enzyme activity, inhibitor |  | 10 µM | 1% |
| O=C1C=CC(=O)c2c(O)cccc21 | KMT5A | cell-free assay |  | 10 µM | 19% |
| O=C(c1ccc(F)cc1)N(Cc1ccccc1)C1CCCCC1 | Alpha-2A adrenergic receptor (ADRA2A, Homo sapiens, UniProt P08913) | cell-free assay |  | 10 µM | 13% |
| Cc1ccc(Nc2nccc(N(C)c3ccc4c(C)n(C)nc4c3)n2)cc1S(N)(=O)=O | PRKACA | enzyme activity, inhibitor |  | 10 µM | -19% |
| COc1cc(NC(C)CCCN)c2ncccc2c1 (stereo not drawn) | KMT5A | cell-free assay |  | 10 µM | 28% |
| O=C1N=C(N2CCCCN2)S/C1=C\c1ccc(F)cc1O | CCKAR | ligand displacement, radioligand |  | 10 µM | 10% |
| CCCCCCCCCCCCCCCc1cccc(O)c1C(=O)O | Histone acetyltransferase p300 (EP300, Homo sapiens, UniProt Q09472) | enzyme activity, inhibitor, fluorescence |  | 52 µM | ~60% |
| Cn1cncc1C1=CN(c2ncnc3[nH]cnc23)CCS1 | Serine/threonine-protein kinase LATS1 (LATS1, Homo sapiens, UniProt O95835) | enzyme activity, inhibitor, radiometric |  | 50 nM | 35% |
| O=C(O[C@@H]1Cc2c(O)cc(O)cc2O[C@@H]1c1cc(O)c(O)c(O)c1-c1c([C@H]2Oc3cc(O)cc(O)c3C[C@H]2O)cc(O)c(O)c1O)c1cc(O)c(O)c(O)c1 | KMT5A | cell-free assay |  | 10 µM | 17% |
| CCN(c1cc(C#CCN2CCOCC2)cc(C(=O)NCc2c(C)cc(C)[nH]c2=O)c1C)[C@H]1CC[C@H](N(C)CCOC)CC1 | Protein arginine N-methyltransferase 6 (PRMT6, Homo sapiens, UniProt Q96LA8) | enzyme activity, inhibitor |  | 1 µM | 6% |
| O=C(Oc1cc(O)cc2c1C[C@@H](OC(=O)c1cc(O)c(O)c(O)c1)[C@@H](c1cc(O)c(O)c(O)c1)O2)c1cc(O)c(O)c(O)c1 | KMT5A | cell-free assay |  | 10 µM | 6% |
| COc1cc2ncnc(Nc3ccc(Oc4ccccc4)cc3C)c2cc1OC | PRKCB | enzyme activity, inhibitor |  | 1 µM | 7% |
| O=C(O)c1cc(O)c2c(c1)[C@H]([C@H]1c3cc(C(=O)O)cc(O)c3C(=O)c3c(O[C@@H]4O[C@H](CO)[C@@H](O)[C@H](O)[C@H]4O)cccc31)c1cccc(O[C@@H]3O[C@H](CO)[C@@H](O)[C@H](O)[C@H]3O)c1C2=O | KMT5A | cell-free assay |  | 10 µM | 23% |
| Oc1cccc(Nc2nc(-c3ccc(F)cc3F)cs2)c1 | CCKAR | cell-free assay |  | 10 µM | 76% |
| CN(C)C1CCN(CC#Cc2nn(C3CCCC3)c3nc(NCc4ccccc4)ncc23)C1 (stereo not drawn) | Tyrosine-protein kinase ITK/TSK (ITK, Homo sapiens, UniProt Q08881) | enzyme activity, inhibitor, FRET |  | 1 µM | 5% |
| COc1cc(NC(C)=O)c(Cl)cc1C(=O)Nc1nccs1 | Androgen receptor (AR, Homo sapiens, UniProt P10275) | cell-free assay |  | 10 µM | -19.5% |
| CCN1CCN(Cc2ccc(NC(=O)c3ccc(C)c(Oc4ccnc5[nH]ccc45)c3)cc2C(F)(F)F)CC1 | Receptor-interacting serine/threonine-protein kinase 4 (RIPK4, Homo sapiens, UniProt P57078) | target engagement in cells, inhibitor, chemoproteomics | A-375 | 5 µM | -11.6% |
| CCCCC(CC)CNC(=N)NC(=N)NCCCCCCNC(=N)NC(=N)NCC(CC)CCCC (stereo not drawn) | KMT5A | cell-free assay |  | 10 µM | 34% |
| CNC(=O)c1cc(Oc2ccc(NC(=O)Nc3ccc(Cl)c(C(F)(F)F)c3)cc2)ccn1 | PRKCB | enzyme activity, inhibitor |  | 10 µM | -3% |
